This passage reports IC50 and GI50 results from ChEMBL document CHEMBL1949577, “Design, synthesis and biological evaluation of novel (E)-α-benzylsulfonyl chalcone derivatives as potential BRAF inhibitors” (Eur J Med Chem, 2012).

Test [1] addresses Serine/threonine-protein kinase B-raf (Homo sapiens, UniProt P15056, V600E). Kind of test: Inhibition of B-Raf V600E mutant-mediated ERK phosphorylation in human WM266.4 cells by ELISA. Format: cell-based. Put shortly: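 Phospho-ERK1/2 levels in WM266.4 melanoma cells were measured with an ELISA kit, run as the manufacturer instructs.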
Test [2] can be described thus: Inhibition of mouse full length GST-tagged B-Raf V600E mutant-mediated human MEK1 phosphorylation after 1 hr preincubation.
The nature of test [3]: Growth inhibition of human WM266.4 cells expressing B-Raf V600E mutant after 24 hrs by MTT assay. Format: functional. To be noted: WM 266-4, 24 h. In a few lines: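 MTT growth assay. Cells were plated, then returned to the incubator for 24 h to reattach before treatment. Compounds were made up at 20 mM in DMSO (stock), diluted in culture medium to […], and tested over 10 threefold serial dilutions. GI50 was reported from three separate experiments, or from two for some entries.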
In general terms: Formazan colour is commonly taken as a measure of viable cells.

Sequence of Serine/threonine-protein kinase B-raf (P15056 2-766 V600E limits assumed): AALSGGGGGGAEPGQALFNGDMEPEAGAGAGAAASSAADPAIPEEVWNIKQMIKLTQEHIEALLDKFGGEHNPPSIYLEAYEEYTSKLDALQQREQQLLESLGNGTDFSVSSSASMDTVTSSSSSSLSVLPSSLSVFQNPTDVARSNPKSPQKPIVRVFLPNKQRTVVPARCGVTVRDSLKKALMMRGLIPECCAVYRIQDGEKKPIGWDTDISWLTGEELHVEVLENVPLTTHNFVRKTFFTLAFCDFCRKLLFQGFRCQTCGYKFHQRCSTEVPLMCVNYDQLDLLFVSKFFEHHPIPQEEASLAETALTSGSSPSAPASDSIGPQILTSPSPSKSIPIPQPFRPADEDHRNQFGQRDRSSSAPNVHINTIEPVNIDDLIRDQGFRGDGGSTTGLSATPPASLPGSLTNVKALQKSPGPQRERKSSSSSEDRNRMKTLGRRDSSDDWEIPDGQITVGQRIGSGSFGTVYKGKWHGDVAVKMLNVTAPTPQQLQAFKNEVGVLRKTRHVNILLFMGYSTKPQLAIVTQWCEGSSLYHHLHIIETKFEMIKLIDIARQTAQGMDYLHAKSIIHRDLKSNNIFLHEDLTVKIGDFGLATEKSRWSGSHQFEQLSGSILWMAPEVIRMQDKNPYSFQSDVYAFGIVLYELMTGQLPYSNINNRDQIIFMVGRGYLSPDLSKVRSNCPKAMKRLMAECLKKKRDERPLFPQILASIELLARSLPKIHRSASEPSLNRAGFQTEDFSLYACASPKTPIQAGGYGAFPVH

One may read the IC50 as the midpoint of a concentration-inhibition curve. Read a high IC50 as lower potency. `O=C(/C(=C\c1ccc([N+](=O)[O-])cc1)S(=O)(=O)Cc1ccccc1)c1ccccc1`: half-maximal inhibition in test [1] (IC50) required 1.37 µM. In turn, `O=C(/C(=C\c1ccc([N+](=O)[O-])cc1)S(=O)(=O)Cc1ccccc1)c1ccc(Cl)cc1` yielded an IC50 in test [1] of 1.23 µM. The IC50 values of the last two compounds are within 1.5-fold of each other. Still for that read-out and setting: the value for `O=C(/C(=C\c1ccc(F)cc1)S(=O)(=O)Cc1ccccc1)c1ccc(Cl)cc1` was 1.78 µM. In test [2], `Cc1ccc(N(Cc2cc(Cl)cc(Cl)c2O)CN(N=O)c2ccccc2)cc1` yielded an IC50 of 8.61 µM. In other words, the single-digit micromolar range. Turning to `Cc1ccc(N2C(=O)c3ccccc3SC2c2cc(Br)ccc2O)cc1` (centres undefined), in test [2], the IC50 is above 25 µM. Still for that read-out and setting: the value for `O=C1c2ccccc2SC(c2cc(Br)ccc2O)N1c1ccc(C(F)(F)F)cc1` (centres undefined) was above 25 µM; that for `O=c1cc(-c2ccc3c(c2)OCCO3)oc2cc(CCCN3CCCC3)cc(O)c12` was 10.6 µM. Broadly, the GI50 is the concentration at which growth is held to half of that of the control. A lower GI50 goes with more potent growth inhibition. Take `CNC(=O)c1cc(Oc2ccc(NC(=O)Nc3ccc(Cl)c(C(F)(F)F)c3)cc2)ccn1` [SORAFENIB]: the IC50 in test [2] turned out to be 0.06 µM. The GI50 in test [3] stood at 8.3 µM.
